Calls of active or inactive are those of the source. The calls are words filed in the database; no cut-off is given here.
What was measured:
[1] = test system: Plasmodium berghei; experiment: Antiplasmodial activity against luciferase expressing Plasmodium berghei sporozoites infected in human HuH7 cells at 10 uM preincubated for 1 hr followed by parasite infection measured after 48 hrs by bioluminescence analysis relative to control; type: functional
Method in brief: (§1)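 Huh-7 hepatoma cells (1.0 × 10^4/well) seeded the day before. Compound-containing medium added about 1 h before infection with fresh firefly luciferase-expressing P. berghei sporozoites from Anopheles stephensi salivary glands, then spun 1700 g for 5 min. DMSO vehicle in controls. Parasite load read by bioluminescence 48 h post-infection. Initial screen at fixed concentrations; EC50 from nonlinear regression of normalized dose-response data.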

[2] = test system: Plasmodium berghei; experiment: Antiplasmodial activity against luciferase expressing Plasmodium berghei sporozoites infected in human HuH7 cells at 2 uM preincubated for 1 hr followed by parasite infection measured after 48 hrs by bioluminescence analysis relative to control; type: functional; method in brief: as §1
[3] = test system: Plasmodium falciparum; experiment: Antiplasmodial activity against chloroquine resistant Plasmodium falciparum W2 erythrocytic ring stage after 48 hrs using hypoxanthine by flow cytometric analysis; type: functional, organism-based; conditions: W2, 48 h
Method in brief: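 Ring-stage W2 P. falciparum synchronized with 5% sorbitol, about 1% parasitemia in human erythrocytes. Cells fixed in 2% formaldehyde, stained with 1 nM YOYO-1, infected cells counted by flow cytometry. IC50 taken against untreated controls; two experiments, four replicates each.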

[4] = test system: Huh-7; experiment: Cytotoxicity against human HuH7 cells assessed as reduction in cell viability at 10 uM after 48 hrs by Alamar blue assay; type: cell-based; conditions: huh-7, 48 h
Method in brief: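 Huh-7 cells seeded and infected with P. berghei sporozoites as in the liver-stage assay, with compound added about 1 h before infection and DMSO vehicle in controls. Host cell viability read by AlamarBlue fluorescence 48 h post-infection.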

[5] = test system: Plasmodium berghei; experiment: Antiplasmodial activity against luciferase expressing Plasmodium berghei infected in human HuH7 cells preincubated for 1 hr followed by parasite infection measured after 48 hrs by bioluminescence analysis; type: functional, organism-based; conditions: Huh-7; method in brief: as §1
[6] = Intrinsic clearance in rat liver microsomes assessed per mg protein at […] in presence of NADPH by HPLC analysis; type: ADME, microsome; conditions: read-out: CLH
[7] = Selectivity index, ratio of CC50 for human Caco2 cells to IC50 for chloroquine resistant Plasmodium falciparum W2 erythrocytic ring stage; type: toxicity; conditions: Caco-2 cells, read-out: Ratio CC50/IC50
[8] = Half life in rat liver microsomes at […] in presence of NADPH by HPLC analysis; type: ADME, microsome
[9] = Cytotoxicity against human Caco2 cells assessed as reduction in cell viability after 72 hrs by neutral red dye based assay; conditions: Caco-2 cells
Method in brief: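 CaCo-2 cells grown in RPMI-1640 with 10% FBS and antibiotic-antimycotic at 37°C, 5% CO2. Exposed once confluent for 72 h to compound diluted in medium, organic solvent ≤1%. Medium then removed and cells washed with PBS.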

Structure (SMILES)	Activity [1]	Activity [2]	EC50 [3] [nM]	Activity [4]	EC50 [5] [nM]	microsomal CLint [6] [µL/min/mg]	selectivity ratio [7]	half-life [8] [min]	CC50 at 72 h [9] [nM]
COc1cc(NC(C)CCCNCC2CCC3(CC2)OOC2(OO3)C3CC4CC(C3)CC2C4)c2ncccc2c1-c1ccc(F)cc1 (stereo not drawn)	Active	Active	99	Toxic	–	–	–	–	–
CCOC(=O)C1CCC2(CC1)OOC1(OO2)C2CC3CC(C2)CC1C3 (stereo not drawn)	–	–	–	–	17300	–	–	–	–
COc1cc(NC(C)CCCNC(=O)C2CCC3(CC2)OOC2(OO3)C3CC4CC(C3)CC2C4)c2ncccc2c1-c1ccsc1 (stereo not drawn)	Active	>50%	45	Non-Toxic	2110	37.4	> 600	37	> 50000
COc1cc(NCCCNC(=O)C2CCC3(CC2)OOC2(OO3)C3CC4CC(C3)CC2C4)c2ncccc2c1-c1ccc(F)cc1 (stereo not drawn)	Active	>50%	15	Non-Toxic	2610	39.6	–	35	–
COc1cc(NC(C)CCCNCC2CCC3(CC2)OOC2(OO3)C3CC4CC(C3)CC2C4)c2ncccc2c1-c1ccsc1 (stereo not drawn)	Active	Active	81	Toxic	–	–	–	–	–
COc1cc(NC(C)CCCNC(=O)C2CCC3(CC2)OOC2(OO3)C3CC4CC(C3)CC2C4)c2ncccc2c1-c1ccc(Cl)cc1 (stereo not drawn)	Active	>50%	75	Non-Toxic	2810	10.7	> 1000	129	> 50000
COc1cc(NC(C)CCCNC(=O)C2CCC3(CC2)OOC2(OO3)C3CC4CC(C3)CC2C4)c2ncccc2c1-c1ccoc1 (stereo not drawn)	Active	>50%	76	Non-Toxic	2350	–	> 600	–	> 50000
COc1cc(NC(C)CCCNC(=O)C2CCC3(CC2)OOC2(OO3)C3CC4CC(C3)CC2C4)c2ncccc2c1-c1ccc(C(F)(F)F)cc1 (stereo not drawn)	Active	>50%	60	Non-Toxic	4120	13.9	> 1000	100	> 50000
C[C@@H]1CC[C@H]2[C@@H](C)C(=O)O[C@@H]3O[C@@]4(C)CC[C@@H]1[C@]32OO4 [ARTEMISININ]	–	–	10	–	–	–	–	–	–
COc1cc(NC(C)CCCNCC2CCC3(CC2)OOC2(OO3)C3CC4CC(C3)CC2C4)c2ncccc2c1-c1ccccc1 (stereo not drawn)	Active	Active	92	Toxic	–	–	–	–	–
COc1cc(NC(C)CCCNCC2CCC3(CC2)OOC2(OO3)C3CC4CC(C3)CC2C4)c2ncccc2c1-c1ccc(Cl)cc1 (stereo not drawn)	Active	Active	–	Toxic	–	–	–	–	13200
COc1cc(NC(C)CCCNCC2CCC3(CC2)OOC2(OO3)C3CC4CC(C3)CC2C4)c2ncccc2c1-c1ccoc1 (stereo not drawn)	Active	Active	120	Toxic	–	–	–	–	–
COc1cc(NC(C)CCCNC(=O)C2CCC3(CC2)OOC2(OO3)C3CC4CC(C3)CC2C4)c2ncccc2c1-c1ccc(Br)cc1 (stereo not drawn)	Active	>50%	61	Non-Toxic	4440	–	> 1000	–	> 50000
COc1cc(NC(C)CCCNC(=O)C2CCC3(CC2)OOC2(OO3)C3CC4CC(C3)CC2C4)c2ncccc2c1-c1ccc(C)cc1 (stereo not drawn)	Active	>50%	141	Non-Toxic	1650	15.9	–	87	> 50000
COc1cc(NC(C)CCCNCC2CCC3(CC2)OOC2(OO3)C3CC4CC(C3)CC2C4)c2ncccc2c1-c1ccc(C(F)(F)F)cc1 (stereo not drawn)	62%	Active	19	Toxic	–	–	–	–	10300
COc1cc(NC(=O)C2CCC3(CC2)OOC2(OO3)C3CC4CC(C3)CC2C4)c2ncccc2c1-c1ccc(Br)cc1 (stereo not drawn)	35%	–	5670	–	–	11.2	–	124	–
COc1cc(NC(C)CCCNC(=O)C2CCC3(CC2)OOC2(OO3)C3CC4CC(C3)CC2C4)c2ncccc2c1Br (stereo not drawn)	Active	>50%	16	Toxic	–	99	–	14	–
COc1cc(NCCCCNC(=O)C2CCC3(CC2)OOC2(OO3)C3CC4CC(C3)CC2C4)c2ncccc2c1-c1ccc(F)cc1 (stereo not drawn)	Active	>50%	15	Non-Toxic	1110	92.4	–	15	10200
COc1cc(NC(C)CCCN)c2ncccc2c1-c1ccc(C)cc1 (stereo not drawn)	–	–	2350	–	5430	–	–	–	–
COc1cc(NC(C)CCCNC(=O)C2CCC3(CC2)OOC2(OO3)C3CC4CC(C3)CC2C4)c2ncccc2c1-c1ccc(F)cc1 (stereo not drawn)	Active	>50%	57	Non-Toxic	2380	34.6	> 1000	40	> 50000
COc1cc(NC(C)CCCNCC2CCC3(CC2)OOC2(OO3)C3CC4CC(C3)CC2C4)c2ncccc2c1-c1ccc(C)cc1 (stereo not drawn)	Active	Active	176	Toxic	–	–	–	–	11700
COc1cc(NCCCCCNC(=O)C2CCC3(CC2)OOC2(OO3)C3CC4CC(C3)CC2C4)c2ncccc2c1-c1ccc(F)cc1 (stereo not drawn)	Active	>50%	17	Non-Toxic	1640	55.4	–	25	–
COc1cc(NC(C)CCCNC(=O)C2CCC3(CC2)OOC2(OO3)C3CC4CC(C3)CC2C4)c2ncccc2c1-c1ccccc1 (stereo not drawn)	Active	>50%	204	Non-Toxic	1690	33	–	42	> 50000
COc1cc(NC(=O)C2CCC3(CC2)OOC2(OO3)C3CC4CC(C3)CC2C4)c2ncccc2c1-c1ccccc1 (stereo not drawn)	52%	–	287	–	–	33	–	42	–
COc1cc(NC(=O)C2CCC3(CC2)OOC2(OO3)C3CC4CC(C3)CC2C4)c2ncccc2c1-c1ccc(F)cc1 (stereo not drawn)	–	–	916	–	–	23.1	–	60	–
COc1cc(NC(=O)C2CCC3(CC2)OOC2(OO3)C3CC4CC(C3)CC2C4)c2ncccc2c1-c1ccc(Cl)cc1 (stereo not drawn)	37%	–	4190	–	–	11.1	–	125	–

— ChEMBL document CHEMBL4196053, “Endoperoxide-8-aminoquinoline hybrids as dual-stage antimalarial agents with enhanced metabolic stability” (Eur J Med Chem, 2018)
